From PubChem
Rows were chosen to be rich in hits. Some 1.1% of all compounds tested hit in one or more screens of this group.
SR-BI uptake up = enhances SR-BI lipid uptake from DiI-HDL | CHO ldlA[mSR-BI] cells, DiI-HDL uptake fluorescence, 3 h; 100 = double the neutral-control signal | activation, % at 12.5 µM | actives 0.096% (n = 320,000) | AID 504775;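 active = mean replicate activation of at least 60% and every replicate at or above 60%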;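 also: 0% = median plate neutral-control signal and 100% = twice that signal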
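System: CHO ldlA[mSR-BI] cells / Medium: HEPES-buffered (25 mM, pH 7.4) F12 plus 0.5% BSA / Probe or stimulus: labelled HDL, 10 µg/mL / Doses: single compound concentration, delivered by pin transfer / Schedule: 3 h, 37 °C / Measured by: DiI fluorescence, bottom read / Measure: cell-associated DiI fluorescence as measure of HDL uptake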
SR-BI DiI inh = blocks mouse SR-BI lipid uptake from DiI-HDL; Q61009; ldlA[mSR-BI] CHO cells, DiI-HDL uptake fluorescence, 3 h; inhibition, % at 12.5 µM; actives 0.96% (n = 320,000);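 active = mean replicate inhibition of at least 70% and a set share of replicates each scoring 70 or more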;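 also: 0% = median of neutral control wells and 100% = median of positive control wells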
Target sequence (Q61009 whole entry, looked up): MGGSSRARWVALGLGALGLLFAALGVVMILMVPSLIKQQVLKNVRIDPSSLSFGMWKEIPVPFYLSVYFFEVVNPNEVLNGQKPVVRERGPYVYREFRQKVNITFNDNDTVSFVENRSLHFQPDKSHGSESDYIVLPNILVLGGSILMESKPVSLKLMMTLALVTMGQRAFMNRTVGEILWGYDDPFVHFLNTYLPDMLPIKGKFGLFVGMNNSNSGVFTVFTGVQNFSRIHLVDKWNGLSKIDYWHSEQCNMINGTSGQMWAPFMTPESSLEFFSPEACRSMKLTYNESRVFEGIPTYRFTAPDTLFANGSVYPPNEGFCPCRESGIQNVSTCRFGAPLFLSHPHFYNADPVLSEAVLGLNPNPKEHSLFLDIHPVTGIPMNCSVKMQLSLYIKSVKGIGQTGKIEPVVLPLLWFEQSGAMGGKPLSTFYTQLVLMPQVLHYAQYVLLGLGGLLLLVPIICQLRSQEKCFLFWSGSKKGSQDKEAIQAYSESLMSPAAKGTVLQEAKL
CDK5 inh = CDK5/p35 (human) kinase inhibition | actives 0.01% (n = 330,000) | Recombinant CDK5/p35, ADP-Glo luminescence, 60 min | inhibition, % at 10 µM | AID 488839 | Q00535+Q15078;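 active = highest replicate inhibition of at least 50% and at least 75% of replicates reaching 50%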;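 also: plate controls were DMSO neutral control for no effect and GW8510 at 10 µM for full effect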
GSK3beta inhib = human GSK3beta kinase inhibition | GST-GSK3beta kinase, ADP-Glo luminescence, 60 min; stronger effect = lower value | activity score (negative = inhibition), % at 10 µM | actives 0.038% (n = 300,000) | AID 2097;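 active = more than half of replicate wells score below -50%, meaning over 50% inhibition versus plate controls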;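 also: 0% = median DMSO wells and -100% = median GW8510 positive control wells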
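Assay system: GST-fused GSK3beta enzyme, cell-free / Medium: Tris pH 7.5 buffer with MgCl2, DTT, BSA, heparin / Also added: peptide substrate plus 25 µM ATP (final) / Compound: 10 µM single point / Timing: kinase reaction with compound 60 min at room temperature / Detection: ADP-Glo luminescence / Benchmarks: DMSO neutral wells and GW8510 at 20 µM as positive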
GSK3 alpha inh = blocks human GSK-3 alpha kinase; P49840; ADP-Glo luminescence, 60 min; inhibition, % at 10 µM; actives 0.1% (n = 320,000);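 active = more than half of replicates show inhibition above 20%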;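 also: GST-tagged GSK-3 alpha with peptide substrate and 25 µM ATP; 0% = DMSO neutral wells and 100% = GW8510 positive control wells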
Numbers without * were called inactive; . = not tested or not shown.

SMILES | SR-BI uptake up | SR-BI DiI inh | CDK5 inh | GSK3beta inhib | GSK3 alpha inh
Cn1ccnc1C1CCCCN1C(=O)c1cc(COc2ccc(F)cc2F)on1 (configuration not stated) | . | . | -1 | -1 | 1
C/C(=N\NC(=O)c1ccc(CN2CCc3ccccc3C2)cc1)c1ccccc1O | -109 | 109* | 0 | -1 | -2
COC(=O)c1ccccc1NC(=O)C1CCN(C(=O)Cc2ccccc2)CC1 | . | 49 | -2 | 2 | -1
Cc1cc(/C=C2/SC(=S)N(c3cccc(C(F)(F)F)c3)C2=O)c(C)n1-c1cccnc1 | -76 | 76* | -1 | -3 | -9
Cc1ccccc1-n1ncc2c1CC(C)(C)CC2NC(=O)C1=CC(=O)CC(C)(C)O1 (configuration not stated) | -15 | 15 | -2 | -1 | -2
O=C(NCc1ccc(Cl)cc1)c1ccc(NC(=O)C2CCCO2)cc1 (configuration not stated) | . | . | -2 | . | -2
O=C(O)c1ccc(Nc2nc(-c3cccnc3)nc3ccccc23)cc1 | . | . | . | 2 | 61*
CCOC(=O)c1ccccc1NC(=O)COC(=O)CCC1CCCC1 | 16 | -16 | 2 | . | -1
C[C@H](CO)N1C[C@H](C)[C@@H](CN(C)S(=O)(=O)c2ccc(F)cc2)Oc2ccc(NC(=O)Cc3cn(C)c4ccccc34)cc2C1=O | -7 | 7 | -2 | . | -4
COc1ccc(C=NNC(=O)CCCC(=O)NN=Cc2ccc(OC)c(OC)c2)cc1OC | -17 | 17 | 2 | . | .
COc1ccc(OC)c(NC(=O)c2cccc(C)c2[N+](=O)[O-])c1 | -73 | 73* | -2 | 3 | -1
COc1ccc(-c2noc(N3CCC(C(=O)Nc4cccc(OC)c4)CC3)n2)cc1 | -68 | 68 | 1 | 1 | -3
COC(=O)c1ccc(NC(=O)c2cccc(NC(=O)c3ccccc3)c2)cc1 | -73 | 73* | -4 | 0 | -1
CCOC(=O)C1CCN(C(=O)Cn2cnc3sc(C)c(S(=O)(=O)N4CCCCC4)c3c2=O)CC1 | -15 | 15 | 0 | 0 | -1
COc1ccc(Nc2nc(-c3cccc(OC)c3O)nc3ccccc23)cc1 | -83 | 83* | -2 | 5 | -2
CC1CCN(C(=O)COC(=O)c2cc([N+](=O)[O-])ccc2N2CCOCC2)CC1 | -8 | 8 | 1 | 2 | -3
O=C(Nc1ccc(N2CCCC2)cc1)c1ccc2ccccc2c1 | -88 | 88* | -1 | -6 | 0
NS(=O)(=O)c1ccc(NC(=O)c2ccc3c(c2)CCN3S(=O)(=O)c2ccccc2)cc1 | -64 | 64 | 1 | -1 | 0
Cc1cccc(C(=O)NNC(=O)c2ccc(-c3ccccc3)cc2)c1 | -80 | 80* | 1 | 2 | 0
[O-][n+]1onc2c1CCc1c-2nc(-c2ccccc2)n1OCc1ccccc1 | -80 | 80* | -2 | 2 | -1
Cc1ccc(Nc2nc(-c3sc(C)nc3C)cs2)cc1 | -37 | 37 | 1 | 1 | -1
COc1cccc(OC)c1C(=O)Nc1ccccc1N1CCCCC1 | -53 | 53 | 0 | 0 | -1
Cc1ccc(/C=N/NC(=O)c2nnn(-c3nonc3N)c2CN(C)C2CCCCC2)cc1 | -2 | 2 | -1 | 0 | -8
COc1ccc(NC(=O)C2CCN(C(=O)C3CC(=O)N(c4ccc(C)cc4)C3)CC2)c(OC)c1 (configuration not stated) | -79 | 79* | 0 | -3 | 4
c1cc2[nH]snc2c2nc(C3CC3)nc12 | 31 | -31 | 8 | -3 | 54*
SMILES | SR-BI uptake up | SR-BI DiI inh | CDK5 inh | GSK3beta inhib | GSK3 alpha inh
N#Cc1c(-c2ccccc2)nc(-c2ccncc2)[nH]c1=O | 29 | -29 | 0 | -3 | .
CC1CCN(C(=O)C(C)Sc2nc(-c3ccccc3)cc(C(F)(F)F)n2)CC1 (configuration not stated) | -87 | 87* | -1 | 1 | -4
COc1cccc(-c2nc(NC(C)(C)C)c3ccccc3n2)c1O | -84 | 84* | -1 | -1 | -2
COc1ccc(Nc2nc(-c3cccc([N+](=O)[O-])c3)nc3ccccc23)c(OC)c1 | -91 | 91* | 0 | 2 | 0
CC(=O)c1sc(NC(=O)c2cc(-c3ccccc3)nn2-c2ccccc2)nc1C | -80 | 80* | -2 | 1 | -3
COc1ccccc1Nc1nc(-c2ccc3c(c2)NC(=O)CO3)cs1 | -78 | 78* | -5 | 2 | 4
CC(=O)Nc1ccc(NC(=O)/C=C/c2ccc3c(c2)OCO3)cc1 | -11 | 11 | 3 | 0 | -4
O=C(Cn1nc(-c2ccccc2)ccc1=O)Nc1ccc(NC(=O)c2ccccn2)cc1 | -75 | 75* | -2 | -1 | 0
O=C(Nc1ccc(-c2cn3c(n2)SCC3)cc1)c1ccc2c(c1)OCO2 | -82 | 82* | 2 | 2 | -1
COc1ccc(C2C(C(=O)c3ccco3)=C(O)C(=O)N2CC2CCCO2)c(OC)c1 (configuration not stated) | 14 | -14 | 0 | -2 | -1
O=C(NCCCCNC(=O)c1ccccc1F)c1ccccc1F | -75 | 75* | -1 | 3 | 0
O=C(COC(=O)c1cc([N+](=O)[O-])ccc1N1CCOCC1)c1ccc(Br)cc1 | -79 | 79* | 5 | -2 | 1
Cc1ccc(NC(=O)/C(=C\c2ccc([N+](=O)[O-])cc2)NC(=O)c2ccccc2)cc1 | -22 | 22 | 2 | 4 | 2
O=C(COC(=O)CCC(=O)c1cccs1)Nc1ccccc1C(F)(F)F | -1 | 1 | -2 | . | -2
Cc1ccc(/C=C/S(=O)(=O)NCC(=O)OCC(=O)N2CC(=O)Nc3ccccc32)cc1 | . | . | 0 | 0 | -5
COc1ccc(NS(=O)(=O)c2ccc(N3CCOCC3)c(NC(=O)c3ccc(F)cc3)c2)cc1 | -25 | 25 | 0 | 3 | -1
CN(C)c1ccc(/C=N/NC(=O)c2ccc(CN3CCOCC3)cc2)cc1Br | -84 | 84* | -3 | 1 | 1
COc1ccc(OC)c(Nc2nc(-c3sc(NC(=O)c4ccccc4)nc3C)cs2)c1 | . | . | . | -2 | -1
Cc1ccc(OCc2cc(C(=O)N3CCCC3)no2)cn1 | 11 | -11 | -2 | 1 | 1
COc1ccc(-c2nc(CS(=O)(=O)CC(=O)NCCCc3ccccc3)c(C)o2)cc1 | -62 | 62 | -1 | 4 | -3
C/C(=N\NC(=O)c1cc(C)nc2ccccc12)c1ccc([N+](=O)[O-])cc1 | -28 | 28 | -1 | 3 | -3
COc1ccc(C(=O)N[C@H](C(=O)NCCc2ccc3c(c2)OCCO3)C(C)C)cc1 | -1 | 1 | 0 | . | -37
